Assay results pooled from the literature.
Compare with care: the assays were run in different laboratories.
Target: Sigma non-opioid intracellular receptor 1 (SIGMAR1, Homo sapiens, UniProt Q99720)

Structure (SMILES)	effect on	method	setting	Ki [µM]
CCN(CC)CCCC(C)Nc1ccnc2cc(Cl)ccc12 (stereo not drawn)	ligand displacement	radioligand		0.741
CC(C)(C)Oc1cc(CCC(C)(C)N2Cc3ccc(S(C)(=O)=O)cc3C2)ccc1O	ligand displacement	radioligand	cell membranes	0.063
OCCCN1CC[C@@H]2C[C@H]1c1cc(-c3ccc(C(F)(F)F)cc3)ccc12	ligand displacement	radioligand		0.167
CCCn1nc(C(=O)N2CCCCC2)c2c1CCC(N1CCN(c3ccc([N+](=O)[O-])cc3)CC1)C2 (stereo not drawn)	ligand displacement	radioligand		1.59
COc1ccc2ccn(CCCCN3Cc4cc(OC)c(OC)cc4C3)c2c1	ligand displacement	radioligand	cell membranes	0.07
COc1ccccc1N1CCN(CCCCNC(=O)c2cc3cc(OCCF)ccc3[nH]2)CC1	cell-free assay			> 10
COc1ccc2ccn(CCCCN3CCc4cc(OC)c(OC)cc4C3)c2c1	ligand displacement	radioligand	cell membranes	0.357
COc1ccccc1N1CCN(CCCCNC(=O)c2cc3cc(O)ccc3[nH]2)CC1	cell-free assay			> 10
CCCn1nc(C(=O)N(C)C)c2c1CCC(NCc1ccc(Cl)cc1)C2 (stereo not drawn)	ligand displacement	radioligand		> 10
COc1cc2c(cc1OC)CN(CCCCn1ccc3c(OC)cccc31)CC2	ligand displacement	radioligand	cell membranes	0.259
COc1ccc2[nH]c(C(=O)NC/C=C/CN3CCN(c4ccccc4OC)CC3)cc2c1	cell-free assay			> 10
CCCn1nc(C(=O)N2CCCCC2)c2c1CCC(NCCN1CCCCC1)C2 (stereo not drawn)	ligand displacement	radioligand		> 10
